Assay results gathered from unrelated publications.
Action: inhibitor
MAPK14: Mitogen-activated protein kinase 14 (MAPK14, Homo sapiens, UniProt Q16539)

SMILES	target	assay	system	conditions	inhibition
COc1cc2ncnc(Nc3ccc(Oc4ccccc4)c(C)c3C)c2cc1OC	MAPK14	enzyme activity		1 µM	-3%
CC/C(=N\NC(=O)NCc1cccc(O)c1)c1ccc(O)c(C)c1O	MAPK14	enzyme activity		0.1 µM	-2.8%
CNC(=O)c1cc(Oc2ccc(NC(=O)Nc3ccc(Cl)c(C(F)(F)F)c3)cc2)ccn1	MAPK14	enzyme activity		0.3 µM	-9%
CNc1cc(Oc2cc(C(=O)Nc3cc(N4CCN(C)CC4)cc(C(F)(F)F)c3)ccc2C)ncn1	MAPK14	target engagement in cells, chemoproteomics	Huh-7	1 µM	-29%
COc1cc2ncnc(Nc3ccc(Oc4ccccc4)cc3C)c2cc1OC	MAPK14	enzyme activity		1 µM	3%
CCCS(=O)(=O)Nc1ccc(F)c(C(=O)c2c[nH]c3ncc(-c4ccc(Cl)cc4)cc23)c1F	MAPK14	enzyme activity		1 µM	< 10%
CN1CC(Oc2cnc(C#N)cc2-c2ccn3nc(NC(=O)C4CC4)cc3c2)C1	MAPK14	enzyme activity		1 µM	-19%
CS(=O)(=O)Nc1cccc(-c2csc(NC(=O)CSc3nc4nccnc4c(=O)n3CCc3ccccc3)n2)c1	MAPK14	enzyme activity		10 µM	-1%
Cc1ccc(Nc2nccc(N(C)c3ccc4c(C)n(C)nc4c3)n2)cc1S(N)(=O)=O	Mitogen-activated protein kinase 14 (MAPK14, Homo sapiens, UniProt Q16539, T106M)	enzyme activity		10 µM	13%
CCCCNc1ncc2c(-c3ccc(F)cc3)nn(C[C@H]3CC[C@H](N)CC3)c2n1	MAPK14	target engagement in cells, chemoproteomics		20 mM	60.6%
O=C(CSc1nc2nccnc2c(=O)n1CCc1ccccc1)Nc1nccs1	MAPK14	enzyme activity		10 µM	3%
CN(C)C1CCN(CC#Cc2nn(C3CCCC3)c3nc(NCc4ccccc4)ncc23)C1 (stereo not drawn)	MAPK14	enzyme activity, FRET		1 µM	3%
COc1cccc2c(NCc3ccccc3)nc(-n3c(N)nc4ccccc43)nc12	MAPK14	target engagement in cells, chemoproteomics		20 mM	16.5%
CN(c1ncccc1CNc1nc(Nc2ccc3c(c2)CC(=O)N3)ncc1C(F)(F)F)S(C)(=O)=O	MAPK14	enzyme activity		1 µM	0%
CCN(CC)CCNC(=O)c1c(C)[nH]c(/C=C2\C(=O)Nc3ccc(F)cc32)c1C	MAPK14	enzyme activity		10 µM	-1%
